Test results reported in ChEMBL document CHEMBL1122622, “Carbocyclic analogues of xylofuranosylpurine nucleosides. Synthesis and antitumor activity” (J Med Chem, 1984).

Substrate: Nc1ncnc2c1ncn2[C@@H]1O[C@H](CO)[C@@H](O)[C@H]1O
Experiment: Compound was evaluated for the kinetic constant on adenosine deaminase and expressed as Km
Outline: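 Calf intestinal adenosine deaminase (type III). Adenosine was mixed with a range of test compound concentrations in 1 mL 0.05 M phosphate buffer, pH 7.5, at 25 °C. Reactions were started with 20 milliunits of enzyme, and deamination was followed as the fall in absorbance at 265 nm. Kinetic constants came from Wilkinson analysis, with each point the mean of triplicates.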

B1: Adenosine deaminase (Mus musculus), P03958 (protein)
chain: MAQTPAFNKPKVELHVHLDGAIKPETILYFGKKRGIALPADTVEELRNIIGMDKPLSLPGFLAKFDYYMPVIAGCREAIKRIAYEFVEMKAKEGVVYVEVRYSPHLLANSKVDPMPWNQTEGDVTPDDVVDLVNQGLQEGEQAFGIKVRSILCCMRHQPSWSLEVLELCKKYNQKTVVAMDLAGDETIEGSSLFPGHVEAYEGAVKNGIHRTVHAGEVGSPEVVREAVDILKTERVGHGYHTIEDEALYNRLLKENMHFEVCPWSSYLTGAWDPKTTHAVVRFKNDKANYSLNTDDPLIFKSTLDTDYQMTKKDMGFTEEEFKRLNINAAKSSFLPEEEKKELLERLYREYQ
- Km: 7.8 µM
